Test results published in ChEMBL document CHEMBL1150415 (J Med Chem, 2008).
Activity calls are given as the source filed them. No cut-off for these calls is given here.

Assays:
[1] = Ratio of AUC in Sprague-Dawley rat at 25 mg/kg, po to IC50 for TXB2 production in Sprague-Dawley rat whole blood; format: functional
Blood [2] = test: Inhibition of TXB2 production in Sprague-Dawley rat whole blood; format: functional, tissue-based
Procedure, shortened: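 Rat whole blood stimulated with calcium ionophore A23187 at 5 µM, with thromboxane B2 measured. Each run gives the mean of triplicate assays, and values come from at least two runs.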

[3] = Plasma concentration in collagen-induced arthritis mouse model at 100 mg/kg, po twice daily after 1.5 hrs; format: ADME, organism-based; set-up: dose 100 mg/kg, route oral
Rattus norvegicus [4] = test: Inhibition of PGE2 production in carrageenan-stimulated rat air pouch model at 5 mg/kg, po after 6 hrs; format: functional
Procedure, shortened: (§1)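 Carrageenan was injected into a preformed air pouch 2 h after oral drug. Pouch contents were removed 6 h later and PGE2 was quantified.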

Mus musculus = test: Plasma concentration in collagen-induced arthritis mouse model at 100 mg/kg, po twice daily after 12 to 14 hrs; format: ADME, organism-based; set-up: dose 100 mg/kg, route oral; conditions: in vivo
Rattus norvegicus [5] = test: Inhibition of carrageenan-induced paw edema in po dosed Sprague-Dawley rat administered 2 hrs before carrageenan challenge; format: functional
[6] = Inhibition of cytosolic phospholipase A2alpha by GLU micelle assay
Procedure, shortened: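 Micellar assay with 7-hydroxycoumarinyl-γ-linolenate (GLU) substrate, presenting inhibitor and substrate to the enzyme in high-lipid micelles. Each run gives the mean of duplicate assays, and values come from at least two runs.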

Rattus norvegicus [7] = test: Inhibition of PGE2 production in carrageenan-stimulated orally dosed rat air pouch model after 6 hrs; format: functional; conditions: po; procedure, shortened: as §1
Blood [8] = test: Inhibition of PAF production in human whole blood at 0.15 uM; format: functional
Procedure, shortened: (§2)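 Human whole blood stimulated with calcium ionophore A23187 at 30 µM. Several arachidonic acid metabolites (LTB4, PGE2, PGF2α, TXB2) and PAF production were quantified.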

[9] = Oral bioavailability in rat; format: ADME, organism-based; conditions: in vivo
Rattus norvegicus [10] = test: Reduction in cartilage damage in Freund's adjuvant-induced arthritis Lewis rat model at 50 mg/kg, po for 11 days; format: functional, organism-based; set-up: dose 50 mg/kg
Procedure, shortened: (§3)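 Arthritis was induced in Lewis rats by intradermal complete Freund's adjuvant at the base of the tail. Oral treatment began on day 8, when mean clinical joint scores were 12, and continued for 11 days. Tarsal joints were taken at necropsy and lesions were scored histologically in blinded fashion.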

[11] = Plasma concentration in adjuvant-induced arthritis Lewis rat model at 25 mg/kg, po after 4 hrs; format: ADME, organism-based; set-up: dose 25 mg/kg, route oral
MC9 [12] = test: Inhibition of LTB4 production in mouse MC9 cells; format: functional, cell-based
[13] = target: T1, Cytosolic phospholipase A2 gamma (Homo sapiens) (UniProt Q9UP65); test: Inhibition of cytosolic phospholipase A2gamma at 0.5 uM
T1 sequence (whole entry): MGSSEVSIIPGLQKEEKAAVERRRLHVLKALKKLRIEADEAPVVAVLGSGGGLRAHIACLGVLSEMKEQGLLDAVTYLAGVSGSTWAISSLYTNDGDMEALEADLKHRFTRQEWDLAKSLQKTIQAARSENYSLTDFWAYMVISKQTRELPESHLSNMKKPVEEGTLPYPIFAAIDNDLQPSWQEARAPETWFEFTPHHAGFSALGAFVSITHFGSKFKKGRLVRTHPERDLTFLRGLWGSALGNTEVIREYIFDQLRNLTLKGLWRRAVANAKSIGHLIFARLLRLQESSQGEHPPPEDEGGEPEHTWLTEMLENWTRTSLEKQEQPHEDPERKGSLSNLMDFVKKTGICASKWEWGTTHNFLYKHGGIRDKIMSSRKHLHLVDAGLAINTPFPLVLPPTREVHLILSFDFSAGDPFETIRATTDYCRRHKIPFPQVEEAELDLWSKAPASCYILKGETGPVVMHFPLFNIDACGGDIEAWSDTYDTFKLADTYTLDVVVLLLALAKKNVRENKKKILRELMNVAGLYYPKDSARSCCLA
Procedure, shortened: (§4)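 Isolated enzyme activity on PAPC (1-palmitoyl-2-arachidonoyl-sn-glycero-3-phosphocholine) liposome substrate.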

Rattus norvegicus [14] = test: Reduction in cartilage damage in Freund's adjuvant-induced arthritis Lewis rat model at 25 mg/kg, po for 11 days; format: functional, organism-based; set-up: dose 25 mg/kg; procedure, shortened: as §3
Ovis aries [15] = test: Effect on late asthmatic response in Ascaris Suum antigen-induced reversible airway bronchoconstriction sheep model assessed as reduction in lung resistance at 10 mg/kg, po bid administered 2 hrs before antigen challenge measured 5 to 8 hrs after challenge; format: functional; set-up: scale not given: the % may be the effect or the level left
[16] = target: T2, Cytosolic phospholipase A2 beta (Homo sapiens) (UniProt P0C869); test: Inhibition of cytosolic phospholipase A2beta at 0.5 uM; procedure, shortened: as §4
T2 sequence (whole entry): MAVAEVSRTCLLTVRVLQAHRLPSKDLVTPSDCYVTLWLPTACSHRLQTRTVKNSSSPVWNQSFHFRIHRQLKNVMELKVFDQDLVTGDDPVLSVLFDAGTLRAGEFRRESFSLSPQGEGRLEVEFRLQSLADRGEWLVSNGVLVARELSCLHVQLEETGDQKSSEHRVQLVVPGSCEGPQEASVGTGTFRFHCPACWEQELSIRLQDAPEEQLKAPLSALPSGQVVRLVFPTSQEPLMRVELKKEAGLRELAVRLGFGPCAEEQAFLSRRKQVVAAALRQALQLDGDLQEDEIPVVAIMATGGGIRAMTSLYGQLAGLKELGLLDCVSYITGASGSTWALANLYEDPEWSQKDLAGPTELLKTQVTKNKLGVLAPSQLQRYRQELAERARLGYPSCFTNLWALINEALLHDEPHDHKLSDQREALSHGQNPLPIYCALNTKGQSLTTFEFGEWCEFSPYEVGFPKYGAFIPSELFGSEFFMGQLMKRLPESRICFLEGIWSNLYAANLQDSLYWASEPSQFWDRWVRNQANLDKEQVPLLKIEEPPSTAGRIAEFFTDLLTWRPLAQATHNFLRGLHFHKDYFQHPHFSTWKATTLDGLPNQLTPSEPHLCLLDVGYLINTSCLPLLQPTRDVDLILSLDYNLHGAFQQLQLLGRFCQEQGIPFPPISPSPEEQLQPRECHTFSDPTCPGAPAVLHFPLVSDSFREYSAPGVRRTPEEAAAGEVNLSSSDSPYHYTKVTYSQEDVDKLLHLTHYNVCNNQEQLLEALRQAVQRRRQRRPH

MC9 [17] = test: Inhibition of PGF2alpha production in mouse MC9 cells; format: functional, cell-based
Rattus norvegicus [18] = test: Reduction in cartilage damage in Freund's adjuvant-induced arthritis Lewis rat model at 5 mg/kg, po for 11 days; format: functional, organism-based; set-up: dose 5 mg/kg; procedure, shortened: as §3
[19] = Plasma concentration in collagen-induced arthritis mouse model at 100 mg/kg, po twice daily after 3 hrs; format: ADME, organism-based; set-up: dose 100 mg/kg, route oral
[20] = Inhibition of cytosolic phospholipase A2alpha
[21] = target: Prostaglandin G/H synthase 2, cyclooxygenase-2 (Homo sapiens) (UniProt P35354); test: Inhibition of COX2-dependent PGE2 production in IL1B stimulated human A549 cells at 1 uM in presence of arachidonic acid
Rattus norvegicus [22] = test: Reduction in synovitis damage in Freund's adjuvant-induced arthritis Lewis rat model at 25 mg/kg, po for 11 days; format: functional, organism-based; set-up: dose 25 mg/kg; procedure, shortened: as §3
Blood [23] = test: Inhibition of TXB2 production in human whole blood at 0.15 uM; format: functional; procedure, shortened: as §2
[24] = Inhibition of cytosolic phospholipase A2alpha at 0.020 uM; procedure, shortened: as §4
Blood [25] = test: Inhibition of PGF2alpha production in human whole blood at 0.15 uM; format: functional; procedure, shortened: as §2
[26] = Plasma concentration in adjuvant-induced arthritis Lewis rat model at 25 mg/kg, po after 16 hrs; format: ADME, organism-based; set-up: dose 25 mg/kg, route oral
Rattus norvegicus [27] = test: Reduction in synovitis damage in Freund's adjuvant-induced arthritis Lewis rat model at 5 mg/kg, po for 11 days; format: functional, organism-based; set-up: dose 5 mg/kg; procedure, shortened: as §3
[28] = Plasma concentration in adjuvant-induced arthritis Lewis rat model at 5 mg/kg, po after 4 hrs; format: ADME, organism-based; set-up: dose 5 mg/kg, route oral
Ovis aries [29] = test: Inhibition of acute hyperresponsiveness in Ascaris Suum antigen-induced reversible airway bronchoconstriction sheep model assessed as reduction in lung resistance at 10 mg/kg, po bid administered and measured after 16 hrs
[30] = Plasma concentration in adjuvant-induced arthritis Lewis rat model at 50 mg/kg, po after 4 hrs; format: ADME, organism-based; set-up: dose 50 mg/kg, route oral
[31] = Plasma concentration in adjuvant-induced arthritis Lewis rat model at 5 mg/kg, po after 16 hrs; format: ADME, organism-based; set-up: dose 5 mg/kg, route oral
Blood [32] = test: Inhibition of LTB4 production in human whole blood at 0.15 uM; format: functional; procedure, shortened: as §2
[33] = Plasma concentration in adjuvant-induced arthritis Lewis rat model at 50 mg/kg, po after 16 hrs; format: ADME, organism-based; set-up: dose 50 mg/kg, route oral
Blood [34] = test: Inhibition of PGE2 production in human whole blood at 0.15 uM; format: functional; procedure, shortened: as §2
MC9 [35] = test: Inhibition of PGF2apha production in arachidonic acid-stimulated mouse MC9 cells; format: functional, cell-based
[36] = target: Prostaglandin G/H synthase 2, cyclooxygenase-2 (Homo sapiens) (UniProt P35354); test: Inhibition of COX2-dependent PGE2 production in IL1B stimulated human A549 cells at 0.040 uM
[37] = Inhibition of secreted phospholipase A2 at 0.5 uM
Procedure, shortened: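 Type II secreted PLA2 activity measured with PAPE (1-palmitoyl-2-arachidonoyl-sn-glycero-3-phosphoethanolamine) liposomes as substrate.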

Rattus norvegicus [38] = test: Reduction in synovitis damage in Freund's adjuvant-induced arthritis Lewis rat model at 50 mg/kg, po for 11 days; format: functional, organism-based; set-up: dose 50 mg/kg; procedure, shortened: as §3

Chain of Prostaglandin G/H synthase 2, cyclooxygenase-2 (Homo sapiens) (P35354 whole entry, looked up): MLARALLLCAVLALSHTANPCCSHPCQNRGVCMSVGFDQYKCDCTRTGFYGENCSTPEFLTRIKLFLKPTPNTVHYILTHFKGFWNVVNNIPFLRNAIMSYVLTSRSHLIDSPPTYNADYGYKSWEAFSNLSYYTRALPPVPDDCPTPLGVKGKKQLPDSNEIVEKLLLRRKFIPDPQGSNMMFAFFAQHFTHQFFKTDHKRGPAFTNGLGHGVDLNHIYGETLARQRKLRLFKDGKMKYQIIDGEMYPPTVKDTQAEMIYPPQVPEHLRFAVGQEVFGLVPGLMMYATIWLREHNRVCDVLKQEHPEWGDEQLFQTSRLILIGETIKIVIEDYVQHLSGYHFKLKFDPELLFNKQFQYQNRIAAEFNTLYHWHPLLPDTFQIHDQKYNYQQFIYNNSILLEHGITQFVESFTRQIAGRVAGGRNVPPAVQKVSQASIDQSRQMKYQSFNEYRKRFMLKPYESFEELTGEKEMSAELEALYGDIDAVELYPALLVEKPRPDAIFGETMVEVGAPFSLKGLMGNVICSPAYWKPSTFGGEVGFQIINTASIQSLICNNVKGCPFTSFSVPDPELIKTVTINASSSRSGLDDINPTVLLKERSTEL

O=C(O)c1ccc(OCCc2c(CCNS(=O)(=O)Cc3ccc(Cl)c(Cl)c3)n(C(c3ccccc3)c3ccccc3)c3ccc(Cl)cc23)cc1 [ECOPLADIB]
Ratio [1]: 18 h
IC50 (Blood [2]): 160 nM
concentration at 1.5 h [3]: 4080 ng/mL
inhibition in vivo at 5 mg/kg (Rattus norvegicus [4]): < 10%
Cp (Mus musculus): 531 ng/mL
ED50 (Rattus norvegicus [5]): 40 mg/kg
IC50 [6]: 150 nM
ED50 (Rattus norvegicus [7]): 10 mg/kg

O=C(O)c1ccc(CCCc2c(CCNS(=O)(=O)Cc3ccc(Cl)c(Cl)c3)n(C(c3ccccc3)c3ccccc3)c3ccc(Cl)cc23)cc1 [EFIPLADIB]
inhibition at 0.15 µM (Blood [8]): 50%
bioavailability [9]: 6%
Activity (Rattus norvegicus [10]): Active
concentration at 4 h [11]: 1130 ng/mL
IC50 (MC9 [12]): 20 nM
Activity [13]: inactive
Activity (Rattus norvegicus [14]): Active
Activity (Ovis aries [15]): 50%
Activity [16]: inactive
IC50 (MC9 [17]): 20 nM
Activity (Rattus norvegicus [18]): Active
concentration at 3 h [19]: 7200 ng/mL
IC50 [20]: < 10 nM
Activity [21]: inactive
Activity (Rattus norvegicus [22]): Active
inhibition at 0.15 µM (Blood [23]): 57%
inhibition [24]: > 90%
inhibition at 0.15 µM (Blood [25]): 66%
concentration at 16 h [26]: 166 ng/mL
Cp (Mus musculus): 2315 ng/mL
Activity (Rattus norvegicus [27]): Active
concentration at 4 h [28]: 147 ng/mL
ED50 (Rattus norvegicus [5]): 35 mg/kg
Activity (Ovis aries [29]): Active
concentration at 4 h [30]: 3600 ng/mL
concentration at 16 h [31]: 34 ng/mL
inhibition at 0.15 µM (Blood [32]): 64%
concentration at 16 h [33]: 692 ng/mL
inhibition at 0.15 µM (Blood [34]): 78%
IC50 (MC9 [35]): 900 nM
inhibition [36]: > 95%
IC50 [6]: 40 nM
Activity [37]: inactive
ED50 (Rattus norvegicus [7]): 6 mg/kg
Activity (Rattus norvegicus [38]): Active
